According to ChEMBL document CHEMBL1155579, “Known and novel terpenes from Buddleja globosa displaying selective antifungal activity against dermatophytes” (2000):
Values after ≈ are worked out from the molar mass of the structure shown. Active and inactive are the calls of the source. The rule behind the calls is not given here.

Columns and labels:
[1] = system: Scopulariopsis brevicaulis; experiment: Antifungal activity against Scopulariopsis brevicaulis at 1000 ug/ml after 24 hrs
Epidermophyton floccosum = experiment: Antifungal activity against Epidermophyton floccosum after 24 hrs; assay type: functional
Aspergillus niger = experiment: Antifungal activity against Aspergillus niger ATCC 16404 at 1000 ug/ml after 24 hrs; assay type: functional, organism-based
Penicillium chrysogenum = experiment: Antifungal activity against Penicillium notatum ATCC 11654 at 1000 ug/ml after 24 hrs; assay type: functional, organism-based
[2] = system: Neoscytalidium dimidiatum; experiment: Antifungal activity against Scytalidium dimidiatum at 1000 ug/ml after 24 hrs; assay type: functional, organism-based
Candida albicans = experiment: Antifungal activity against Candida albicans ATCC 10234 at 1000 ug/ml after 24 hrs; assay type: functional, organism-based
Outline: (§1)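 Agar dilution in 96-well plates. Samples in DMSO, made up with sterile water, 1:2 serially diluted over six steps, then mixed with an equal volume of molten double-strength Sabouraud dextrose agar (200 µL per well). Yeasts were grown on SDA at 30 °C for 24 h and harvested in PBS. 100 µL inoculum (10⁵ CFU) was added per well and incubated at 30 °C for 24 h. Miconazole was the positive control.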

[3] = system: Trichophyton interdigitale; experiment: Antifungal activity against Trichophyton interdigitale EL 5171 after 24 hrs; assay type: functional
Trichophyton rubrum = experiment: Antifungal activity against Trichophyton rubrum after 24 hrs
Saccharomyces cerevisiae = experiment: Antifungal activity against Saccharomyces cerevisiae NCIMB 080178 at 1000 ug/ml after 24 hrs; assay type: functional, organism-based
Outline: as §1

MIC (Epidermophyton floccosum) | MIC [3] | MIC (Trichophyton rubrum) | SMILES | Activity [1] | Activity (Aspergillus niger) | Activity (Penicillium chrysogenum) | Activity [2] | Activity (Candida albicans) | Activity (Saccharomyces cerevisiae)
2500 µM (≈ 751 µg/mL) | 2500 µM (≈ 751 µg/mL) | 2500 µM (≈ 751 µg/mL) | CC(C)C1=CC=C2C(=C(O)C[C@H]3C(C)(C)CCC[C@]23C)C1=O [BUDDLEJONE] | inactive | inactive | inactive | inactive | inactive | inactive
5 µM (≈ 2.08 µg/mL) | 5 µM (≈ 2.08 µg/mL) | 5 µM (≈ 2.08 µg/mL) | Clc1ccc(COC(Cn2ccnc2)c2ccc(Cl)cc2Cl)c(Cl)c1 (centres undefined) [MICONAZOLE] | inactive | inactive | inactive | inactive | inactive | inactive
625 µM (≈ 378 µg/mL) | 625 µM (≈ 378 µg/mL) | 625 µM (≈ 378 µg/mL) | CC(C)[C@]1(O)C(=O)C=C2[C@@]3(CC[C@H]4C(C)(C)CCC[C@]24C)[C@@H]2C(=O)[C@@](O)(C(C)C)[C@@H](C4=C2[C@@]2(C)CCCC(C)(C)[C@@H]2CC4)[C@H]31 [MAYTENONE] | inactive | inactive | inactive | inactive | inactive | inactive
2640 µM (≈ 751 µg/mL) | 2640 µM (≈ 751 µg/mL) | 2640 µM (≈ 751 µg/mL) | CC(C)C1=CC=C2C(=CC[C@H]3C(C)(C)CCC[C@]23C)C1=O [DEOXYBUDDLEJONE] | inactive | inactive | inactive | inactive | inactive | inactive
51 µM (≈ 12 µg/mL) | 51 µM (≈ 12 µg/mL) | 51 µM (≈ 12 µg/mL) | C=C1CC/C=C(\C)C(=O)[C@H](O)[C@@H]2[C@@H]1CC2(C)C [BUDDLEDIN B] | inactive | inactive | inactive | inactive | inactive | inactive

SMILES | MIC (Epidermophyton floccosum) | MIC [3] | MIC (Trichophyton rubrum) | Activity [1] | Activity (Aspergillus niger) | Activity (Penicillium chrysogenum) | Activity [2] | Activity (Candida albicans) | Activity (Saccharomyces cerevisiae)
C=C1CC/C=C(\C)C(=O)[C@H](OC(C)=O)[C@@H]2[C@@H]1CC2(C)C [BUDDLEDIN A] | 43 µM (≈ 11.9 µg/mL) | 43 µM (≈ 11.9 µg/mL) | 43 µM (≈ 11.9 µg/mL) | inactive | inactive | inactive | inactive | inactive | inactive
